Compound activity deposited in PubChem by The Scripps Research Institute Molecular Screening Center.
GPR7 antag – antagonists of human GPR7 (neuropeptides B/W receptor 1). inhibition, % at 4.4 µM. 1.1% of 290,000 active. P48145. GPR7-expressing cells, fluorescence antagonist assay; in the data active means inhibition above about 16%, passing the limit was not always enough;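 further: cells stimulated with the agonist NPW; 0% = agonist with vehicle and 100% = vehicle without agonist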
TAAR1 antagonist – antagonists of human TAAR1; Q96RJ0; CHO RD-HGA16 TAAR1, Fluo-8 calcium fluorescence, antagonist; inhibition, % at 3 µM; 1.5% of 360,000 active;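 active means inhibition above a per-plate cutoff, the mean inhibition of test compounds on that plate plus 3 SD, cut at about 49% in these data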;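 further: 0% = DMSO plus EC80 beta-PEA response and 100% = DMSO alone without agonist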
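System: CHO RD-HGA16 cells bearing hTAAR1. Reagent: EC80 β-phenethylamine stimulus. Schedule: seeding 17-24 h prior, 75-min 37 °C, 30-min RT dye loading. Signal: Fluo-8 intracellular calcium dye fluorescence, real-time kinetic reads. Read-out: % inhibition from peak post-agonist over basal fluorescence ratio. Benchmarks: vehicle wells and EC80 agonist wells. Replicates: n of 1.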
CHO parental Ca – signal in parental CHO cells, OX1R antagonist counter-screen; inhibition, % at 5.6 µM; AID 463079; parental CHO-K1, ATP-induced calcium, Fluo-8 fluorescence; 0.63% of 330,000 active;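 active means inhibition above that plate's mean sample inhibition plus 3 SD, cut at about 26% in these data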;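 further: 0% = ATP-challenged DMSO wells and 100% = DMSO wells without ATP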
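material = parental CHO cells | also added = ATP as calcium-mobilizing challenge | dosing = single point at 5.6 µM | detection = intracellular calcium via Fluo-8 no-wash fluorescent dye | read-out = % inhibition | benchmarks = low control ATP plus DMSO, high control DMSO only | repeats = one well per compound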
OX1R antag-1 – blocks the human orexin 1 receptor | O43613 | OX1R-expressing cells, FRET antagonist read-out | inhibition, % at 6.6 µM | 1.8% of 330,000 active | AID 485270; in the data active means inhibition mostly above about 38%, no sharp cut-off; inactive means mostly below about 40%;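 further: 0% = agonist challenge alone and 100% = reference antagonist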
Target sequence (O43613 whole entry, looked up): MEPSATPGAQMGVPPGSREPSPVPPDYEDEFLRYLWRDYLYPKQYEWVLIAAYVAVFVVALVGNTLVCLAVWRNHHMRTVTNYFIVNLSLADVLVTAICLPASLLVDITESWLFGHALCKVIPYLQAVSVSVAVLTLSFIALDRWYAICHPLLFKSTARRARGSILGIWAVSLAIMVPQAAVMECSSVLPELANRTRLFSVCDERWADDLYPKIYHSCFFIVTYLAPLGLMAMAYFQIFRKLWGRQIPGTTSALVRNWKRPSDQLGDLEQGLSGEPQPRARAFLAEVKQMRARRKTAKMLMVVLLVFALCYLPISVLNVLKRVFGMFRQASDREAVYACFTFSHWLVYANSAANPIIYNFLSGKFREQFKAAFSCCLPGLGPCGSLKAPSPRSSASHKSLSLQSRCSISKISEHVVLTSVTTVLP
OX1R antag-2 – blocks the human orexin 1 receptor; CHO/OX1R cells, Fluo-8 calcium fluorescence, orexin A; O43613; inhibition, % at 5 µM; 0.43% of 330,000 active;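 active means inhibition above its plate's threshold, mean inhibition of all tested compounds on the plate plus 3 SD, cut at about 37% in these data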;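 further: 0% = orexin A challenge wells and 100% = SB-334867-A antagonist wells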
TAAR1 agonist – human TAAR1 agonism | CHO RD-HGA16 TAAR1, Fluo-8 calcium fluorescence; vehicle wells 0%, saturating PEA agonist 100% | activation, % at 3 µM | 0.99% of 360,000 active | AID 624467;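 active means activation above the mean activation of all test compounds in the run plus 3 SD, cut at about 38% in these data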
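Assay system – CHO-derived RD-HGA16 cells with stable Gα16 and human TAAR1 · Compound dosing – one-point dosing at 3 µM (nominal) · Incubation – 17-24 h seeding, 75 min 37 °C dye, 30 min RT · Measured by – kinetic Fluo-8 calcium fluorescence · Control set – DMSO vehicle as 0%, PEA at EC100 as 100% · Repeats – single well for each compound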
TAAR1 ag confirm – human TAAR1 agonism, confirmed; shares compounds with TAAR1 agonist; CHO RD-HGA16 TAAR1, Fluo-8 calcium fluorescence; scaled: DMSO 0%, maximal phenethylamine 100%; activation, % at 3 µM; 82% of 2,400 active; AID 651783;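 active means activation above a cutoff set at the run's mean compound activation plus 3 SD, cut at about 39% in these data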
Ga16 nonsel ag – nonselective agonist in parental cells, TAAR1 agonist counter-screen. CHO-Ga16 parental, Fluo-8 calcium fluorescence; normalized to maximal ATP response, DMSO zero. 50% of 2,400 active. shares compounds with TAAR1 agonist. activation, % at 3 µM;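 active means activation above the run cutoff, the mean activation over all tested wells plus 3 SD, cut at about 12% in these data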;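 further: 0% = DMSO wells and 100% = maximal ATP response on the peak over basal ratio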
TAAR1 desens – human TAAR1 agonist that also desensitizes the receptor | shares compounds with TAAR1 agonist | CHO RD-HGA16 hTAAR1, Fluo-8 calcium, beta-PEA response inhibition | inhibition, % at 3 µM | 46% of 2,400 active;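 active means inhibition above the run cutoff, the mean inhibition of all test compounds plus 3 SD, cut at about 49% in these data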;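 further: beta-PEA stimulus applied at its EC80; loss of beta-PEA calcium signal after compound pretreatment read as receptor desensitization; 0% = DMSO with beta-PEA at EC80 and 100% = DMSO alone without agonist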
Ga16 antag count – nonselective Ga16 antagonism, counter-screen; CHO-Ga16 ATP-induced calcium, Fluo-8 fluorescence; inhibition, % at 3 µM; shares compounds with TAAR1 agonist; 39% of 2,400 active;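 active means inhibition above the plate's mean compound inhibition plus 3 SD, computed per plate, cut at about 22% in these data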;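 further: 0% = EC80 ATP with DMSO and 100% = DMSO wells without ATP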
* marks the source's active call; other numbers are inactive results; nt = no result shown. Shown are actives, neighbours in structure and some others; about 4.6% of the full set was active somewhere.

SMILES	GPR7 antag	TAAR1 antagonist	CHO parental Ca	OX1R antag-1	OX1R antag-2	TAAR1 agonist	TAAR1 ag confirm	Ga16 nonsel ag	TAAR1 desens	Ga16 antag count
Cc1cc(C)c2c(=O)n(CC(=O)Nc3cccc(F)c3)sc2n1	-14	72*	22	17	6	70*	95*	54*	88*	60*
COc1cccc(-c2nc(CS(=O)CC(=O)NCCc3ccccc3)c(C)o2)c1 (configuration not stated)	-4	-12	-31	17	-18	49*	52*	0	12	0
Cc1ccc(SCC(=O)Nc2ccc(N3CCN(C)CC3)c(F)c2)cc1	10	21	-11	11	-12	49*	69*	4	39	8
COc1ccccc1C(=O)NC(=S)NNC(=O)c1sc2ccccc2c1Cl	0	74*	-3	43	9	117*	166*	124*	106*	87*
CC1(C)C2CCC(CN=C(N)CSS(=O)(=O)O)C1C2 (configuration not stated)	nt	-3	nt	nt	nt	1	nt	nt	nt	nt
CCCC(=O)Nc1ccc(Cl)c(NC(=S)NC(=O)C(C)C)c1	2	-6	9	12	-4	4	nt	nt	nt	nt
O=C(c1ccc(NS(=O)(=O)c2ccc(F)cc2)cc1)N1CCCCCC1	nt	-20	-11	11	14	2	nt	nt	nt	nt
CNc1nc(N)c([N+](=O)[O-])c(Nc2ccccc2OC)n1	-29	-8	-48	44*	-56	56*	80*	13*	21	4
Cc1ccc(S(=O)(=O)/N=C2/NC(=O)/C(=C/c3ccccc3)S2)cc1	-9	16	-20	48	-26	-1	nt	nt	nt	nt
O=C(NNC(=S)NC(=O)c1ccccc1Cl)c1cccc([N+](=O)[O-])c1	-7	34	0	6	11	92*	57*	43*	22	22*
COc1ccc(C(=O)NCCS(=O)(=O)NCCc2ccccc2)cc1	nt	16	-25	6	-14	48*	72*	2	33	6
COCc1cc(C)nc(N2CCNCC2)c1C#N	-2	8	-12	6	-16	53*	57*	0	22	3
COC(=O)C1=C(C)N(Cc2ccccc2)C(=S)NC1c1ccc(Br)cc1 (configuration not stated)	nt	-4	nt	nt	nt	1	nt	nt	nt	nt
O=C(Cn1nnc2ccccc2c1=O)NCCc1ccc(Cl)cc1Cl	-1	45	-12	11	-13	54*	6	1	2	9
O=S1(=O)N[C@H](Cc2ccccc2)COc2cccc(NCCO)c21	nt	11	nt	nt	nt	0	nt	nt	nt	nt
CC(C)=N/N=C(\N)SCc1ccccc1	-5	nt	-27	9	-18	nt	nt	2	nt	2
CC(=O)c1sc2nc(-c3cccs3)cc(C(F)(F)F)c2c1N	5	64*	32	25	42*	72*	65*	84*	64*	70*
CN(Cc1ccccc1)C(=O)c1ccc(Nc2nc(C(N)Cc3ccc(C(F)(F)F)cc3)cs2)nc1 (configuration not stated)	nt	75*	nt	nt	nt	64*	59*	30*	63*	70*
O=C(CCCC(=O)c1ccccc1)NCCc1ccccc1	-7	75*	-12	9	-17	47*	50*	15*	90*	14
Cc1cc(C)n2c(NC3CCCC3)c(-c3ccc(F)cc3)nc2n1	nt	-9	nt	nt	nt	3	nt	nt	nt	nt
